Data as given in article PMC8210434 (ACS Omega, 2021).

Legend:
human AT1R = target: T1, human AT1R (Homo sapiens, UniProt P30556); experiment: AT1R competitive binding assay; conditions: 10 μM
T1 sequence (P30556 1-359): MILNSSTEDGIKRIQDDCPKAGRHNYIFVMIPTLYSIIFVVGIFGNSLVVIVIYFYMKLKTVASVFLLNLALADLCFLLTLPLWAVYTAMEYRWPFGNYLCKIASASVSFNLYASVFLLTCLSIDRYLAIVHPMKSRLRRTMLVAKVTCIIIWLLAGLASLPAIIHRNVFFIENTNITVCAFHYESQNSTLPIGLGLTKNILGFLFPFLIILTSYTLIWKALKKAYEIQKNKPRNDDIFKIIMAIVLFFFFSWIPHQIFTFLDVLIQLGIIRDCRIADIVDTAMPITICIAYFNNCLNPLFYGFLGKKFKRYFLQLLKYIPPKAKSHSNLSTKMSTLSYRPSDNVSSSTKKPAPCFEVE

CYP2C9 = CYP2C9 (Homo sapiens, UniProt P11712); experiment: CYP inhibition assay, CYP2C9; type: in vitro ADME
Sequence of CYP2C9 (P11712 whole entry): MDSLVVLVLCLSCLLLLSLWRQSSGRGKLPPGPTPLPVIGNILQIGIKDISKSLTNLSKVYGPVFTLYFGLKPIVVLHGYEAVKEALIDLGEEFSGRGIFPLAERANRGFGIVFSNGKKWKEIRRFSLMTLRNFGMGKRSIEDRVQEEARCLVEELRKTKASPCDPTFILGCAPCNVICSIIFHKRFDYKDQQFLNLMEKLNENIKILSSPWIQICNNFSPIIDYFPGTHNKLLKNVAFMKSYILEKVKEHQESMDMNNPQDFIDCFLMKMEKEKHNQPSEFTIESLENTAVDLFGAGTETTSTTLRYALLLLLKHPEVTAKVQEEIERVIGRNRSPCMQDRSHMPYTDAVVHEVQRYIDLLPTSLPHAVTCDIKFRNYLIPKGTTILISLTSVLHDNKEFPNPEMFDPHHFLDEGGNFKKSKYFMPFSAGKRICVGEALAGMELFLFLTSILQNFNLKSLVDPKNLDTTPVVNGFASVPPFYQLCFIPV

CCI rats = experiment: Chronic constriction injury; type: in vivo, Sprague–Dawley rats; conditions: orally dosed
NG108-15 cells = experiment: NG108-15 neurite outgrowth assay; type: cell-based; conditions: 1 μM compound, 0.1 μM angiotensin II, three days
CYP2C19 = CYP2C19 (Homo sapiens, UniProt P33261); experiment: CYP inhibition assay, CYP2C19; type: in vitro ADME
Sequence of CYP2C19 (P33261 whole entry): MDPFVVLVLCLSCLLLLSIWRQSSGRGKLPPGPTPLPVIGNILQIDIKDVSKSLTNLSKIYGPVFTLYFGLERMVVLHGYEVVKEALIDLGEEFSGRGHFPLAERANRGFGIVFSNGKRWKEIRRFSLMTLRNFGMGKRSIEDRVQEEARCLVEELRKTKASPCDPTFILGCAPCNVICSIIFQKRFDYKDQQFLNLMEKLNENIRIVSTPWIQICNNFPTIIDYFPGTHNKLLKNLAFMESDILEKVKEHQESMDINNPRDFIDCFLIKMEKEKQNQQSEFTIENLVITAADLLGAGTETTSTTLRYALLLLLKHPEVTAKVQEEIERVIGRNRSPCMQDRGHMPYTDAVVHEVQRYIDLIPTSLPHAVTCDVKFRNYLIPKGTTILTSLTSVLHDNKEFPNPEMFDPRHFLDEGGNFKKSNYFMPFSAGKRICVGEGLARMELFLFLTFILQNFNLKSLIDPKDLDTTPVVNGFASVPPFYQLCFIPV

monkeys = conditions: 39 weeks of chronic dosing; cited from earlier work
rats = experiment: Non-GLP 7-day acute rat toxicity study; type: in vivo, Sprague Dawley rats
How it was run: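 Rats received test compound daily for 7 days (non-GLP) at 200, 400 and 800 mg/kg/day, alongside a vehicle group. Endpoints were adverse events, laboratory abnormalities, salivary discharge scored 1 h after dosing, and gross anatomy of kidneys, hearts and livers compared with vehicle.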

[1] = In vivo pharmacokinetic study in rats; conditions: male, Sprague Dawley, rat, plasma
CYP2C8 = target: T2, CYP2C8 (Homo sapiens, UniProt P10632); experiment: CYP inhibition assay, CYP2C8; type: in vitro ADME
T2 sequence (P10632 1-490): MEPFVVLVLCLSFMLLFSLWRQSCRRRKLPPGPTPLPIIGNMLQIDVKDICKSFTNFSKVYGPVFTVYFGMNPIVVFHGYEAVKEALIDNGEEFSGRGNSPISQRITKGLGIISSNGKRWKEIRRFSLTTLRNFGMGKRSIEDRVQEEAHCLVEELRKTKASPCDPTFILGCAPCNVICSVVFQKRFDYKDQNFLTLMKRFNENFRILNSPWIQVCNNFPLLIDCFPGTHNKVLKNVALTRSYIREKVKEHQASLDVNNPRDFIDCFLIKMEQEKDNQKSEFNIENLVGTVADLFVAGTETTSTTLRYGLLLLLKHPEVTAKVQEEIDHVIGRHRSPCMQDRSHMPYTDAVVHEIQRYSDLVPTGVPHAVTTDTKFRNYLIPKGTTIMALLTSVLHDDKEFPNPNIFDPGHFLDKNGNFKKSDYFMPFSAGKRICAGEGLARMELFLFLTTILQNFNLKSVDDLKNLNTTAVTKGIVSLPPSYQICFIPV

[2] = Liver microsome stability assay, rat; type: in vitro ADME; conditions: liver microsomes, pH 7.4
CYP3A4 = CYP3A4 (Homo sapiens, UniProt P08684); experiment: CYP inhibition assay, CYP3A4; type: in vitro ADME
Sequence of CYP3A4 (P08684 whole entry): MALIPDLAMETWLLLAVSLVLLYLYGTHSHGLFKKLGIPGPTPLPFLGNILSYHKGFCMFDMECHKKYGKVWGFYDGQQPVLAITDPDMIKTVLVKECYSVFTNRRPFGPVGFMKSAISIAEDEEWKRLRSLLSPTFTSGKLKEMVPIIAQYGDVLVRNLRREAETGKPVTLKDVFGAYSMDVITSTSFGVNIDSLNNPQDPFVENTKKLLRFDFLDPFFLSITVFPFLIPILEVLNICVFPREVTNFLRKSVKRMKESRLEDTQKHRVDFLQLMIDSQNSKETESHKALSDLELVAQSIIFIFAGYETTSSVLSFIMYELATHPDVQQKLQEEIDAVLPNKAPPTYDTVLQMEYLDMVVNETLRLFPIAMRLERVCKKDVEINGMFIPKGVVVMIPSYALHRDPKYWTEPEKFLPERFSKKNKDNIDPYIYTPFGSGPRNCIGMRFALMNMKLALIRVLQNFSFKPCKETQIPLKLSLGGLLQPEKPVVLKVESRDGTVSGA

AT2R = conditions: read-out: IC50 measured via a radiolabeled ligand-binding assay; cited from earlier work
CYP1A2 = target: T3, CYP1A2 (Homo sapiens, UniProt P05177); experiment: CYP inhibition assay, CYP1A2; type: in vitro ADME
T3 sequence (P05177 1-516): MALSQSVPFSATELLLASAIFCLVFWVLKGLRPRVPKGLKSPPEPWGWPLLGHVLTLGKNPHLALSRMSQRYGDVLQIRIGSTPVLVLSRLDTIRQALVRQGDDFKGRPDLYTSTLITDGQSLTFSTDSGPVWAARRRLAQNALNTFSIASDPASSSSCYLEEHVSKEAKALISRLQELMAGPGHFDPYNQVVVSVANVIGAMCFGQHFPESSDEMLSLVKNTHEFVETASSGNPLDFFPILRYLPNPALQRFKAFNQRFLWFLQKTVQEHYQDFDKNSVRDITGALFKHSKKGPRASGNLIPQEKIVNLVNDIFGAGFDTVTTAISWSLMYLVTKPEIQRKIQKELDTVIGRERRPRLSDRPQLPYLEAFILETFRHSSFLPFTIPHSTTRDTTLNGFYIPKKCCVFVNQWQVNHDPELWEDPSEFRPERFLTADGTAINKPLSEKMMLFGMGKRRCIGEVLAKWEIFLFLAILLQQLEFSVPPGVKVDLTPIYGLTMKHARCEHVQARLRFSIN

[3] = Human hepatocytes metabolic stability assay; type: in vitro ADME; conditions: cryopreserved hepatocytes
[4] = Caco-2 cell permeability assay; type: in vitro ADME; conditions: human, Caco-2, pH 7.4
hERG channel = hERG channel (Homo sapiens, UniProt Q12809); experiment: hERG patch clamp assay; type: cell-based
Sequence of hERG channel (Q12809 whole entry): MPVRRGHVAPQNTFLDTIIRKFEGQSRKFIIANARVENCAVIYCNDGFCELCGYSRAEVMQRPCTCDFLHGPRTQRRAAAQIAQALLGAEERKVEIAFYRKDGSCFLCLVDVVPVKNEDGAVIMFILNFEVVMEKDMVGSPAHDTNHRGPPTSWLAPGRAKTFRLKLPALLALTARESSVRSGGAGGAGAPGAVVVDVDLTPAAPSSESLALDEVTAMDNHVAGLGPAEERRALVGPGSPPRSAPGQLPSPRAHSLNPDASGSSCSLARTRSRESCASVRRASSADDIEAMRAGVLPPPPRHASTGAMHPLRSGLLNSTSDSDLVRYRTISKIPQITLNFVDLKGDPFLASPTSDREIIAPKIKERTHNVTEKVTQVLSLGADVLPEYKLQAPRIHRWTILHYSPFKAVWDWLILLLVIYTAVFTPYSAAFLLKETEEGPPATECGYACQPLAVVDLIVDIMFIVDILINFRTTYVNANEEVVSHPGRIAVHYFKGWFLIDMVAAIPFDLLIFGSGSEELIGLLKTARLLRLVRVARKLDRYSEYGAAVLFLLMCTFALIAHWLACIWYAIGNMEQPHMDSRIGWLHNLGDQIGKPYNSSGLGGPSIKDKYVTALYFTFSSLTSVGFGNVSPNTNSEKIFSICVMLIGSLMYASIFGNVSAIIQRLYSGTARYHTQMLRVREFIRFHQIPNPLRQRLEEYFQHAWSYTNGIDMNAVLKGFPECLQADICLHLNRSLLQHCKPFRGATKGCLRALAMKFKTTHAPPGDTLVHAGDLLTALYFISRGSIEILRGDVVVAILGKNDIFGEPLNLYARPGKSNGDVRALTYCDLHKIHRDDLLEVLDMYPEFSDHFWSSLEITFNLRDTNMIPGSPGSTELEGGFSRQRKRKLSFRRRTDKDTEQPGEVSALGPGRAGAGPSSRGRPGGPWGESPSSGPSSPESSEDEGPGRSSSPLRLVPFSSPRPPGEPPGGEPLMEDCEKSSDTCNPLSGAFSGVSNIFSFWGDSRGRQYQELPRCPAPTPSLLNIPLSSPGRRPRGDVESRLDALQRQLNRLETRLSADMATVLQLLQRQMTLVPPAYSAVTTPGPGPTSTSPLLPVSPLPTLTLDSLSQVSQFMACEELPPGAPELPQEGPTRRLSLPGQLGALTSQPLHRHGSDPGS

[5] = Plasma protein binding by equilibrium dialysis, rat; type: in vitro ADME; conditions: pH 7.4
CYP2D6 = CYP2D6 (Homo sapiens, UniProt P10635); experiment: CYP inhibition assay, CYP2D6; type: in vitro ADME
Sequence of CYP2D6 (P10635 whole entry): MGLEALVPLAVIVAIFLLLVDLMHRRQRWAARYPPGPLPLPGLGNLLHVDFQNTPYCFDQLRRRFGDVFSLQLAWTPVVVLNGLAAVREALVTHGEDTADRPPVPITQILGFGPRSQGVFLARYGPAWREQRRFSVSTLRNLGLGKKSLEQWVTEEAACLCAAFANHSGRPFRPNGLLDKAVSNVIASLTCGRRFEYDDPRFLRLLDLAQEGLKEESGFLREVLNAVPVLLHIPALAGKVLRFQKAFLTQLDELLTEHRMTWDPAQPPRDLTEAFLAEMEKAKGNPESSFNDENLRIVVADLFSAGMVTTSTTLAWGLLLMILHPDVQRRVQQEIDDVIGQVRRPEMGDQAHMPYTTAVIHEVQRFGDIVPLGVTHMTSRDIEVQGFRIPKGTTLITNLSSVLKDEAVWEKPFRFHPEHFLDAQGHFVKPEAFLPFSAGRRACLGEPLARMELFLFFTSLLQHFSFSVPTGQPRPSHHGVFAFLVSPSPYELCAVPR

[6] = Liver microsome stability assay, human; type: in vitro ADME; conditions: liver microsomes, pH 7.4
[7] = Plasma protein binding by equilibrium dialysis, human; type: in vitro ADME; conditions: pH 7.4

For `COc1ccc2c(c1OCc1ccc(OC(F)(F)F)cc1)C[C@@H](C(=O)O)N(c1nc3ccc(F)cc3o1)C2` [Compound 28], which “hAT1R antagonistic activity at the highest tested concentration” value (human AT1R) is on record?
The value was “none of them showed any hAT1R antagonistic activity”.

With `COc1ccc2c(c1OCc1ccccc1)C[C@@H](C(=O)O)N(C(=O)C(c1ccccc1)c1ccccc1)C2` [EMA401] as the molecule, how does the IC50 (CYP2C9) read?
Its IC50 is 7.4 µM.

And the “paw withdrawal threshold responsive to tactile stimulation (von Frey)” value (CCI rats)?
The value was “significantly increased paw withdrawal threshold”.

What about the “effect on neurite outgrowth induced by angiotensin II” value (NG108-15 cells) of the same molecule?
Its value is “abolished neurite outgrowth induced by angiotensin II”.

And the IC50 (CYP2C19)?
Its IC50 is greater than 50 µM.

What about the “toxicity finding after chronic dosing” value (monkeys) of the same molecule?
The value was “hepatotoxicity in monkeys”.

What about the salivary discharge (rats; rat, 200, 400, and 800 mg/kg/day, 1 h after dosage) of the same molecule?
The salivary discharge was “in high-, medium-, and low-dose groups”.

And the “gross anatomy vs vehicle group” value (rats; rat, 7 days, kidneys, hearts, livers)?
The value was “no distinguishable gross anatomy differences”.

What about the tolerability (rats; rat, oral gavage, 200, 400, and 800 mg/kg/day for 7 days) of the same molecule?
The tolerability was “well tolerated with no serious adverse events or significant laboratory abnormalities”.

What about the clearance ([1]; iv, 1 mg/kg) of the same molecule?
The clearance was 14 ± 1 mL/min/kg.

And the half-life ([1]; iv, 1 mg/kg)?
The half-life was 1.6 ± 0.3 h.

What about the AUC(0-t) ([1]; po, 10 mg/kg) of the same molecule?
The AUC(0-t) was 1470 ± 709 ng·h/mL.

What about the Cmax ([1]; po, 10 mg/kg) of the same molecule?
Its Cmax is 470 ± 197 ng/mL.

And the bioavailability ([1]; po, 10 mg/kg)?
The bioavailability was 12 ± 6%.

And the IC50 (CYP2C8)?
The IC50 was 20 µM.

What about the CLint scaled at 1 μM [2] of the same molecule?
Its CLint scaled at 1 μM is 25.9 ± 1 mL/min/kg.

And the IC50 (CYP3A4)?
Its IC50 is greater than 50 µM.

And the IC50 (CYP1A2)?
Its IC50 is greater than 50 µM.

And the CLint scaled at 1 μM [3]?
The CLint scaled at 1 μM was 66 mL/min/kg.

What about the Papp A→B at 90 min, 10 µM [4] of the same molecule?
The Papp A→B at 90 min, 10 µM was 3.3 ± 0.3 ×10⁻⁶ cm/s.

And the Papp B→A at 90 min, 10 µM [4]?
The Papp B→A at 90 min, 10 µM was 24.5 ×10⁻⁶ cm/s.

What about the IC50 (hERG channel) of the same molecule?
Its IC50 is greater than 10 µM.

What about the “hERG potassium channel activity” value (hERG channel; concentrations up to 10 μM) of the same molecule?
The value was “no hERG potassium channel activity”.

And the fraction unbound at 6 h, 1 μM [5]?
The fraction unbound at 6 h, 1 μM was less than 0.001.

What about the IC50 (CYP2D6) of the same molecule?
The IC50 was greater than 50 µM.

What about the CLint scaled at 1 μM [6] of the same molecule?
Its CLint scaled at 1 μM is 25 ± 1.1 mL/min/kg.

What about the fraction unbound at 6 h, 1 μM [7] of the same molecule?
The fraction unbound at 6 h, 1 μM was less than 0.001.

Which “paw withdrawal threshold responsive to tactile stimulation (von Frey)” value (CCI rats) does the source give for `CC(C)C[C@H](CN)CC(=O)O` [pregabalin] here?
The value was “significantly increased paw withdrawal threshold”.
